Assay results gathered from unrelated publications.
Lines come from different studies, so protocols differ.
Target: Serine/threonine-protein kinase PLK1 (PLK1, Homo sapiens, UniProt P53350)

For `NS(=O)(=O)c1cc(NC(=O)Cc2ccccc2)ccc1Oc1cccc(Cl)c1`, the remaining binding was 73% (cell-free assay, competition with immobilised ligand; 1 µM).
For `O=C(c1ccc(Nc2ncc(Cl)c(-c3ccc(Cl)s3)n2)cc1)N1CCC(N2CCCC2)CC1`, the remaining binding was 61% (binding, competition with immobilised ligand; 1 µM).
`c1cnn2ncc(-c3ccnc(N4CCC45COC5)n3)c2c1` gave a remaining binding of 72% (binding; 1 µM).
`CNC(=O)[C@@H]1CC[C@@H](n2c(-c3ccc4cnccc4c3)nc3ccc(C(=O)NCc4cccc(C(N)=O)c4)cc32)C1` has a remaining binding of 100% (binding, competition with immobilised ligand; 1 µM).
With `CN(C(=O)c1ccccc1)c1cc(N(C)c2ccc3c(c2)CCc2ccc(C(=O)NCCN4CCOCC4)cc2C3=O)ccc1F` the remaining binding was 100% (cell-free assay, competition with immobilised ligand; 1 µM).
For `Cc1cnn2ncc(-c3ccnc(N(C)C)n3)c2c1`, the remaining binding was 84% (binding; 1 µM).
`O=C(NCCCN1CCOCC1)c1ccc(Nc2nccc(-c3cc4ccccc4s3)n2)cc1` has a remaining binding of 77% (binding, competition with immobilised ligand; 1 µM).
For `CO[C@@H](C)c1c(Nc2ccc([C@@H](N(C)C(=O)C3CCS(=O)(=O)CC3)C(F)(F)F)cc2)cnc2cc(Cl)nn12`, the remaining binding was 87% (cell-free assay, competition with immobilised ligand; 1 µM).
For `C[C@@H]1CCN(c2nccc(-c3cnn4ncccc34)n2)C1`, the remaining binding was 76% (binding; 1 µM).
For `C[C@@H](c1cccc(C#N)c1)n1cc(Cl)cc(C(N)=O)c1=N`, the remaining binding was 98% (cell-free assay, competition with immobilised ligand; 1 µM).
`O=C(NCC1CCOCC1)c1n[nH]cc1NC(=O)c1c(F)cccc1F` gave a remaining binding of 90% (binding, competition with immobilised ligand; 1 µM).
`C=CC(=O)N1CCC(C(=O)NCC(=O)N2CCN(c3nc(-c4cnc(N)nc4C(F)F)nc(N4CCOCC4)n3)CC2)CC1` has a remaining binding of 99% (binding, competition with immobilised ligand; 1 µM).
`C[C@@H]1CN(c2ccc3ncc(-c4ccc5[nH]nc(C6CC6)c5c4)n3n2)C[C@H](C)O1` has a remaining binding of 97% (binding, competition with immobilised ligand; 50 nM).
For `O=C(NCc1ncc(C(F)(F)F)cc1Cl)c1ccc2c(c1)C1(CCS(=O)(=O)CC1)[C@H](C1CC1)N2S(=O)(=O)c1ccc(F)cc1`, the remaining binding was 86% (cell-free assay, competition with immobilised ligand; 1 µM).
With `COc1cnc(Nc2cccc(S(N)(=O)=O)c2)nc1N1CCN(c2ccccc2)CC1` the remaining binding was 79% (binding, competition with immobilised ligand; 1 µM).
For `N#Cc1ccccc1CSc1nnc2c(n1)[nH]c1ccccc12`, the remaining binding was 94% (binding, competition with immobilised ligand; 10 µM).
For `CC1CCCN1c1nccc(-c2cnn3ncccc23)n1` (stereo not shown), the remaining binding was 100% (binding; 1 µM).
The remaining binding of `COc1ncc2cc3ccccc3nc2c1C#N` is reported as 73% (cell-free assay, competition with immobilised ligand; 5 µM).
The remaining binding of `COc1ccnn2ncc(-c3ccnc(N(C)C)n3)c12` is reported as 94% (binding; 1 µM).
With `COc1cc(C(=O)N2CCC(N3CCN(C)CC3)CC2)ccc1Nc1ncc2c(n1)N(C)c1ccccc1C(=O)N2C` the remaining binding was 0.7% (binding, competition with immobilised ligand; 10 µM).
`O=C(N[C@H]1CCCCC/C=C\C2C[C@@]2(C(=O)O)NC(=O)[C@@H]2C[C@@H](Oc3ccncc3)CN2C1=O)OC1CCCC1` (stereo partly shown) has a remaining binding of 71% (binding, competition with immobilised ligand; 1 µM).
The remaining binding of `C[C@@H](c1ccc(-n2cnc3c(N)ncnc32)cc1)N1CCc2nn(C)c(Cc3ccccc3)c2C1=O` is reported as 86% (binding, competition with immobilised ligand; 0.1 µM).
`CC1=C(C#N)C(c2ccc3c(c2)c(NC(=O)c2ccccc2C)nn3C)C(C#N)=C(C)N1` has a remaining binding of 85% (cell-free assay, competition with immobilised ligand; 1 µM).
With `CN(C)c1nccc(-c2cnc3ncccn23)n1` the remaining binding was 69% (binding; 1 µM).
With `O=C(NCCCN1CCOCC1)c1ccc(Nc2ncc(Cl)c(-c3ccc(Cl)s3)n2)cc1` the remaining binding was 22% (binding, competition with immobilised ligand; 1 µM).
